Compound activity as filed in PubChem BioAssay.
SKN-1 inh: blocks SKN-1 activity in C. elegans; C. elegans VP596 Pgst-4::GFP/RFP ratio, acrylamide-induced, 24 h; inhibition, % at 21.8 µM; 360,000 tested, 0.49% active;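 active = interference check ratio from 0.5 to 1.5 plus GFP to RFP signal ratio inhibition reaching or exceeding a fixed threshold, cut at about 30% in these data, passing the limit was not always enough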
MT1-MMP act inh: inhibitors of human MT1-MMP activation | HT1080 RFP-PRO-GFP cells, GFP/RFP ratio fluorescence, overnight; percent of plate control window, DMSO zero | GFP/RFP ratio change, % at 20 µM | 360,000 tested, 0.061% active;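 active = GFP/RFP ratio change of at least 30% with cell ATP level not reduced by more than half and red fluorescence within 50% of control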
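Assay system: HT1080 RFP-PRO-GFP cells | Dosing: 20 µM single dose, 1% DMSO | Incubation: Cells overnight before dosing, compound overnight, 37 °C, 5% CO2 | Evaluation: GFP/RFP fluorescence ratio | Control set: DMSO-only wells and HT1080 RFP-L50D-GFP cell wells as references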
hiPSC survival: increases survival of single human iPS cells; AID 602274; survival enhancement, % at 20 µM; 360,000 tested, 0.044% active; hiPSC single-cell survival, ATPlite luminescence; 100% = ROCK inhibitor wells, 0% = DMSO; in the data active = survival enhancement above about 18%;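 also: cells exposed to compounds for 16 hours before the ATP read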
NRP1-CendR mod: modulators of CendR peptide binding to human neuropilin-1. O14786. FAM-RPARPAR peptide binding to NRP-1, fluorescence polarization. inhibition, % at 25 µM. 360,000 tested, 0.85% active;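 active = inhibition or corrected inhibition above about 18%, plus a signal ratio from 0.5 to 1.5, limit read from the data, passing the limit was not always enough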
Target sequence (O14786 whole entry, looked up): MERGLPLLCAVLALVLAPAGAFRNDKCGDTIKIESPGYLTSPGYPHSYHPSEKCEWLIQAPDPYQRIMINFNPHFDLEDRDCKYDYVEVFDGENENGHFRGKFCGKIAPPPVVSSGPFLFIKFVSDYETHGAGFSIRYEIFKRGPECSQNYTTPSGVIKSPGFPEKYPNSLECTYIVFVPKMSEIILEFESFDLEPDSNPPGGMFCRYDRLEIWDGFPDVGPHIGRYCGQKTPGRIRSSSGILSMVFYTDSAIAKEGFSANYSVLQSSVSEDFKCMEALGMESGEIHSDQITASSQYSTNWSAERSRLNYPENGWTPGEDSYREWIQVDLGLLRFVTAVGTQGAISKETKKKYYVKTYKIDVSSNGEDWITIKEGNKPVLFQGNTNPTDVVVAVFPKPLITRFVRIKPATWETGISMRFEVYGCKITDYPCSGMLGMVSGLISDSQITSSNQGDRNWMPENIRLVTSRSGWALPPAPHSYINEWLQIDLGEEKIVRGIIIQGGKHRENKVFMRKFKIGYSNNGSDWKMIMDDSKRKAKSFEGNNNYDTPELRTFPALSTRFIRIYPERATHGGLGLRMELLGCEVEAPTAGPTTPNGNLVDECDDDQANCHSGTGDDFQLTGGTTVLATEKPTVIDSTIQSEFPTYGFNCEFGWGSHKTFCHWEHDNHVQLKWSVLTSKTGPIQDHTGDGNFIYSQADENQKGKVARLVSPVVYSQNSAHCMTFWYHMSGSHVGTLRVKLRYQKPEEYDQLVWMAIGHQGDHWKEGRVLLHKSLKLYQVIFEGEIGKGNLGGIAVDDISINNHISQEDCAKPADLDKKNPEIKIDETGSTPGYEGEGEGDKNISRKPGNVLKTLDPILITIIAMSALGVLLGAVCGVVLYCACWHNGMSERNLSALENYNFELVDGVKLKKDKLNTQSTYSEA
Starred values were filed as active, the others as inactive. The list is not random: actives were taken first. Their share in the collection is about 1.4%.

CCOC(=O)N1CCC(N2CCN(C3CCCC3)C(CCO)C2)CC1 (stereo not drawn) was read as SKN-1 inh 2, MT1-MMP act inh -1, hiPSC survival 4 and NRP1-CendR mod 16.
`COC(=O)c1ccc(C#Cc2ccccc2)o1` gave SKN-1 inh 37*, MT1-MMP act inh 1, hiPSC survival 2 and NRP1-CendR mod 11.
For Cc1ccc(S(=O)(=O)N(C)Cc2ccc(C(=O)N/N=C3\CC(=O)CC(C)(C)C3)cc2)cc1 the results were SKN-1 inh -1, MT1-MMP act inh 0, hiPSC survival 4 and NRP1-CendR mod 0.
Screening CCCS(=O)(=O)N1CCC(C(=O)NC2CCCC(C)C2C)CC1 (stereo not drawn) returned SKN-1 inh 4, MT1-MMP act inh -3, hiPSC survival 7 and NRP1-CendR mod 26*.
Screening CCCCCCCCCCCCN1[C@@H](CC(=O)OC)c2cc(F)ccc2S1(=O)=O returned SKN-1 inh -19, MT1-MMP act inh -3, hiPSC survival -2 and NRP1-CendR mod 26*.
`O=C(OCn1nnc2ccccc2c1=O)c1ccc(Br)o1` gave SKN-1 inh -2, MT1-MMP act inh 9, hiPSC survival 5 and NRP1-CendR mod 35*.
For O=C(Cc1ccc(Br)cc1)Nc1ccc2[nH]ncc2c1 the results were SKN-1 inh 13, MT1-MMP act inh -4, hiPSC survival 25* and NRP1-CendR mod -5.
For CC1(Cc2ccc(F)c(Cl)c2)C(=O)Nc2c(Cl)cccc21 (stereo not drawn) the results were SKN-1 inh 13, MT1-MMP act inh -6, hiPSC survival 1 and NRP1-CendR mod 25*.
`COc1ccc(NC(=O)c2ccc3c(c2)OCO3)cc1Cl` gave SKN-1 inh 41*, MT1-MMP act inh 2, hiPSC survival -2 and NRP1-CendR mod 8.
Screening CN(CC(=O)Nc1ccc(F)cc1)C(=O)c1ccc(OCc2cn3ccccc3n2)cc1 returned SKN-1 inh -6, MT1-MMP act inh 2, hiPSC survival 1 and NRP1-CendR mod 27*.
Screening CC(C)(C)NC(=O)CN(C(=O)CCC(=O)Nc1nccs1)c1cccc(C(F)(F)F)c1 returned SKN-1 inh 35*, MT1-MMP act inh -3, hiPSC survival 0 and NRP1-CendR mod 2.
Screening C=CCn1nc(-c2ccccc2)cc1C(=O)OCC returned SKN-1 inh -2, MT1-MMP act inh 2, hiPSC survival -1 and NRP1-CendR mod 28*.
For CS(=O)(=O)N1CCN(CC2CC3C=CC2C3)CC1 (stereo not drawn) the results were SKN-1 inh 3, MT1-MMP act inh -3, hiPSC survival 2 and NRP1-CendR mod 15.
O=C(COC(=O)c1cccc(S(=O)(=O)N2CCOCC2)c1)Nc1ncc(C(F)(F)F)cc1Cl was read as SKN-1 inh 42*, MT1-MMP act inh 0, hiPSC survival 0 and NRP1-CendR mod -15.
Screening Clc1ccc2nc(-c3ccccc3)c(Cc3ccsc3)n2c1 returned SKN-1 inh 26, MT1-MMP act inh -5, hiPSC survival -1 and NRP1-CendR mod -2.
`O=C(NCc1ccc(F)c(F)c1)c1ccc(-c2ccc(F)c(F)c2)c2ccoc12` gave SKN-1 inh 80*, MT1-MMP act inh -1, hiPSC survival 4 and NRP1-CendR mod 4.
`O=C(Nc1ccc(C(=O)N2CCCC2)cc1)c1ccccc1Br` gave SKN-1 inh -17, MT1-MMP act inh -1, hiPSC survival 4 and NRP1-CendR mod 0.
`CCCn1c(C)cc(C(=O)Cn2nnc3ccccc3c2=O)c1C` gave SKN-1 inh -5, MT1-MMP act inh -1, hiPSC survival -1 and NRP1-CendR mod 2.
For CC/C=C/C(=O)N1CC2(CC(c3cccc(NC(=O)c4ccccc4)c3)=NO2)C[C@@H]1C(N)=O (stereo partly drawn) the results were SKN-1 inh -2, MT1-MMP act inh 0, hiPSC survival 0 and NRP1-CendR mod 23*.
Screening COc1ccc2c(c1)c1ccc3c(c1n2C)C(=O)C=CC3=O returned SKN-1 inh -19, MT1-MMP act inh -2, hiPSC survival 28* and NRP1-CendR mod 3.
For Cc1cccc(C)c1OCc1cc(C(=O)N2CCN3CCCC3C2)no1 (stereo not drawn) the results were SKN-1 inh 3, MT1-MMP act inh -1, hiPSC survival 0 and NRP1-CendR mod 4.
CCCS(=O)(=O)NC(=O)C1(C)CCN(C(=O)c2cccc(C)c2C)C1 (stereo not drawn) was read as SKN-1 inh 35*, hiPSC survival 3 and NRP1-CendR mod -1.
